Experimental data from different studies.
Lines come from different studies, so protocols differ.
Target: Casein kinase I isoform alpha (CSNK1A1, Homo sapiens, UniProt P48729)

Structure (SMILES) | read-out | mode | method | cell line | tested at | endpoint | value
Cc1c(NC(=O)c2cc(C(N)=O)nc3cc(F)ccc23)c(C(F)(F)F)nn1Cc1ccc(C#N)cc1 | cell-free assay |  | competition with immobilised ligand |  | 1 µM | remaining binding | 72%
Cc1ccc(NC(=O)c2ccc(CN3CCN(C)CC3)cc2)cc1Nc1nccc(-c2cccnc2)n1 | enzyme activity | inhibitor |  |  | 0.5 µM | activity vs control | 102%
c1ccc(CNc2nc(N3CCOc4ccccc43)nc3c2CCCC3)cc1 | target engagement in cells | inhibitor | chemoproteomics |  | 20 mM | inhibition | -1.4%
COc1cc2ncnc(Nc3ccc(Oc4ccccc4)cc3C)c2cc1OC | enzyme activity | inhibitor |  |  | 1 µM | inhibition | 3%
Nc1ncnc2occ(-c3ccc(NC(=O)Nc4cc(C(F)(F)F)ccc4F)cc3)c12 | enzyme activity | inhibitor |  |  | 20 µM | remaining activity | 3.7%
CCc1ccccc1C(=O)Nc1n[nH]c2c(C)c(F)c(C3C(C#N)=C(C)N(C)C(C)=C3C#N)cc12 | cell-free assay |  | competition with immobilised ligand |  | 1 µM | remaining binding | 96%
CCN1CCN(Cc2ccc(NC(=O)c3ccc(C)c(/C=C/c4cnc5[nH]ccc5c4OC)c3)cc2C(F)(F)F)CC1 | target engagement in cells | inhibitor | chemoproteomics | A-375 | 5 µM | inhibition | -58.8%
O=C1NC(=O)c2cc(Nc3ccc(F)cc3)c(Nc3ccc(F)cc3)cc21 | cell-free assay | inhibitor |  |  | 0.5 µM | remaining signal | 88%
Cc1ccc(C(=O)Nc2ccc(CN3CCN(C)CC3)c(C(F)(F)F)c2)cc1C#Cc1cnc2cccnn12 | enzyme activity | inhibitor |  |  | 23.5 nM | remaining activity | 86%
COc1cc(OC)c(C=C2C(O)=Nc3ccccc32)c(OC)c1 | cell-free assay | inhibitor |  |  | 0.5 µM | remaining signal | 59.6%
CN(C)C1CCN(CC#Cc2nn(C3CCCC3)c3nc(NCc4ccccc4)ncc23)C1 (centres unmarked) | enzyme activity | inhibitor | FRET |  | 10 µM | inhibition | 1%
O=C(O)[C@@H]1[C@@H](Cn2nnc3ccccc3c2=O)CC[C@H]1C(=O)c1ccc(OCCC2CCOCC2)cc1 | cell-free assay |  | competition with immobilised ligand |  | 1 µM | remaining binding | 97%
CNc1cccc2cc(C(=O)Nc3ccc(C(=O)O)cc3)c(=O)[nH]c12 | enzyme activity | inhibitor |  |  | 10 µM | inhibition | 3.5%
CCC(=O)N[C@H]1CC[C@@H](C(=O)N(C)c2ccc(-c3nc4ccccc4o3)cc2)C1 | cell-free assay |  | competition with immobilised ligand |  | 1 µM | remaining binding | 82%
COc1cc2ncnc(Nc3ccc(F)c(Cl)c3)c2cc1OCCCN1CCOCC1 | cell-free assay |  |  |  | 0.5 µM | remaining signal | 98.6%
CO[C@H]1CC[C@H](CNc2ccc(S(=O)(=O)NC(=O)c3ccc(N4CCN(CC5=C(c6ccc(Cl)cc6)CC(C)(C)CC5)CC4)cc3Oc3cnc4[nH]ccc4c3)cc2[N+](=O)[O-])CC1 | cell-free assay |  | competition with immobilised ligand |  | 1 µM | remaining binding | 85%
Cc1sc(C(=O)NC2COC2)cc1-n1cc(NC(=O)Nc2c(F)cccc2Cl)cn1 | enzyme activity | inhibitor |  |  | 10 µM | remaining activity | 81.1%
